In ChEMBL document CHEMBL1149694, “5-(3-Cyclopentyl-2-thioxo-2,3-dihydro-1H-benzimidazol-5-yl)-1-methyl-1H-pyrrole-2-carbonitrile: A novel, highly potent, selective, and orally active non-steroidal progesterone receptor agonist” (Bioorg Med Chem, 2007):
Active and inactive are the calls of the source. The calls are words filed in the database; no cut-off is given here.

Assays:
Progesterone receptor [1] = molecular target: T1, Progesterone receptor (Homo sapiens, UniProt P06401); experiment: (§1) Antagonist activity at progesterone receptor expressed in T47D cells assessed as inhibition of progesterone-induced alkaline phosphatase activity; format: functional, cell-based
T1 sequence (P06401 whole entry): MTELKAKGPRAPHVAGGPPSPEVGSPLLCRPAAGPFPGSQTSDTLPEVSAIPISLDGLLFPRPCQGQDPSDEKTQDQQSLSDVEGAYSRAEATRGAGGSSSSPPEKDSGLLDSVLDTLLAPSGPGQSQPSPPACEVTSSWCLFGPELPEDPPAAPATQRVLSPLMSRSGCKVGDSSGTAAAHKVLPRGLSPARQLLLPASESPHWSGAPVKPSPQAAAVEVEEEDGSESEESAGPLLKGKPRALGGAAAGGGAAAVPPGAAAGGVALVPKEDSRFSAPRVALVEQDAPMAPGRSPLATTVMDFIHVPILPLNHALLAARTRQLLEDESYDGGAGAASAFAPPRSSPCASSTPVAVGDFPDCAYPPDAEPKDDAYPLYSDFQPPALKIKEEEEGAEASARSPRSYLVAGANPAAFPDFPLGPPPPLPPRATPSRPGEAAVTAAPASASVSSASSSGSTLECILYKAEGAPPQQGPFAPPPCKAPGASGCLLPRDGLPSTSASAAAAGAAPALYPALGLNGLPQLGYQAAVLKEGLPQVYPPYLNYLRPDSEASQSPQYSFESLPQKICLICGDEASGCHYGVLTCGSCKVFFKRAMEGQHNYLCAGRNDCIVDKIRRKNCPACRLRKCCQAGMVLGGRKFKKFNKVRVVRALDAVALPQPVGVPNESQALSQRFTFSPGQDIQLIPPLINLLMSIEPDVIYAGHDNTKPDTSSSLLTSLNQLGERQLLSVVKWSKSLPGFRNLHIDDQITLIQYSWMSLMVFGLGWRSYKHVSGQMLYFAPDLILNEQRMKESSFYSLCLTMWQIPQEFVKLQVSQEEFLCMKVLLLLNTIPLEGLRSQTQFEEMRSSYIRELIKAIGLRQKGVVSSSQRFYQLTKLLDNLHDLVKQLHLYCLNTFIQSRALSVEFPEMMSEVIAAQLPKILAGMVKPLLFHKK
Procedure, shortened: (§2)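 Human T47D breast carcinoma cells stimulated with 1 nM progesterone; compound inhibition of induced alkaline phosphatase activity. IC50 is 50% inhibition. Average of at least duplicate determinations.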

[2] = molecular target: T2, Progesterone receptor (Homo sapiens) (UniProt P06401); experiment: as §1; format: functional, cell-based; conditions: for inhibition: concentration not given here; procedure, shortened: as §2
T2 sequence (whole entry): T1 sequence (P06401 whole entry)

[3] = molecular target: T2, Progesterone receptor (Homo sapiens); experiment: (§3) Agonist activity at progesterone receptor expressed in T47D cells by alkaline phosphatase assay; format: functional, cell-based
Procedure, shortened: (§4)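 Human T47D breast carcinoma cells; alkaline phosphatase activity measured. EC50 is the concentration giving 50% effect; efficacy shown in parentheses. Average of at least duplicate determinations.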

[4] = molecular target: T2, Progesterone receptor (Homo sapiens); experiment: Agonist activity at progesterone receptor expressed in T47D cells relative to progesterone; format: functional, cell-based
Procedure, shortened: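 Human T47D breast carcinoma cells; agonist mode; read-out is alkaline phosphatase activity; values are the average of at least duplicate determinations.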

Progesterone receptor [5] = molecular target: T1, Progesterone receptor; experiment: as §3; format: functional, cell-based; procedure, shortened: as §4
Progesterone receptor [6] = molecular target: T1, Progesterone receptor; experiment: Binding affinity to cytosolic PR in T47D cells by competition binding assay; format: cell-based
[7] = Bioavailability in rat at 1 mg/kg, po; format: ADME, organism-based; conditions: in vivo
Procedure, shortened: (§5)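 Female rats, single dose of 1 mg/kg given as IV bolus or orally. AUC0–∞, clearance, volume of distribution and terminal half-life taken from the IV arm. Oral exposure gives AUC0–∞; bioavailability from oral versus IV exposure.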

Androgen receptor [8] = molecular target: T3, Androgen receptor (Homo sapiens, UniProt P10275); experiment: Agonist activity at androgen receptor expressed in mouse fibroblast L929 cells by HRE-tk luciferase assay
T3 sequence (P10275 whole entry): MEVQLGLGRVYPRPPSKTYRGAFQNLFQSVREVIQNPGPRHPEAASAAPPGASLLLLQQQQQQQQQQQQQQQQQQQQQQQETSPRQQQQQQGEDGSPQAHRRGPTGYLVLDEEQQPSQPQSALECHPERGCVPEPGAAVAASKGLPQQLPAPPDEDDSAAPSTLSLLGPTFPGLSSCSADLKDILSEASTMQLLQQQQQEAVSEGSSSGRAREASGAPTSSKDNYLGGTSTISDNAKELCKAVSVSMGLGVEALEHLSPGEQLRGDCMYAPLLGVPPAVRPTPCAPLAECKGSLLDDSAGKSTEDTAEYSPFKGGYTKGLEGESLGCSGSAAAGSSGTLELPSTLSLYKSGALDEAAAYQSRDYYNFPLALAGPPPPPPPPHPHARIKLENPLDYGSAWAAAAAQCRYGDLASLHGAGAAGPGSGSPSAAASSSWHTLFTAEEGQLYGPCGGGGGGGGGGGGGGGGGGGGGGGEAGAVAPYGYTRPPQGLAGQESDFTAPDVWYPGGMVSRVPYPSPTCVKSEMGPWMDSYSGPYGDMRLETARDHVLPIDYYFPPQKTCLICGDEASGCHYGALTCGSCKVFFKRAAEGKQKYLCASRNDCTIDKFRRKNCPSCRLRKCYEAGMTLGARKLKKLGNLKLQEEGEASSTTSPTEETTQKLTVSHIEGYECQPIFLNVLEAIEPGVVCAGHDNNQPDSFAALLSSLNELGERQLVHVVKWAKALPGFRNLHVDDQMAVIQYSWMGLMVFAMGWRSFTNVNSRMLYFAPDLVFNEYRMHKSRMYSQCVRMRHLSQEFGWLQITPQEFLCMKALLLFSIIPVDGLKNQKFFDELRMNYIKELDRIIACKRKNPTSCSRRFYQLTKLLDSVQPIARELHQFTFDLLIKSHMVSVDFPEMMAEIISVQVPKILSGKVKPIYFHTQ

[9] = Volume of distribution in rat at 1 mg/kg, iv; format: ADME, organism-based; design: dose 1 mg/kg, route intravenous; conditions: in vivo; procedure, shortened: as §5
Rattus norvegicus [10] = experiment: Effect on estrogen-induced synthesis of complement component C3 in po dosed Sprague-Dawley rat uterus epithelial cells; format: functional; conditions: Epithelial cell
Procedure, shortened: (§6)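 Adult ovariectomized Sprague–Dawley rats (60-day-old, surgery at least 8 days before dosing), groups of six, acclimated at least 72 h. Compound given once daily for 2 days, by sc injection or oral gavage, in 10% ethanol/corn oil. Ethinyl estradiol given orally on day 2. Uteri taken about 24 h later. C3 mRNA measured by Northern blot, normalized to 28S rRNA. Log-transformed ratios; Huber M-estimator.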

[11] = AUC (0 to infinity) in rat at 1 mg/kg, iv; format: ADME, organism-based; design: time infinity, dose 1 mg/kg, route intravenous; conditions: plasma; procedure, shortened: as §5
Cynomolgus monkey = experiment: Inhibition of ovulation-induced progesterone levels in po dosed cynamologous monkey; format: functional, Macaca fascicularis
Procedure, shortened: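 Cynomolgus monkeys dosed orally once daily from day 2 to 28 of the menstrual cycle; vehicle 2% Tween 80/0.5% methylcellulose. Serum progesterone sampled three times weekly until the next menses. Ovulation inferred from the progesterone pattern.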

[12] = AUC (0 to infinity) in rat at 1 mg/kg, po; format: ADME, organism-based; design: time infinity, dose 1 mg/kg, route oral; conditions: plasma; procedure, shortened: as §5
Androgen receptor [13] = molecular target: T3, Androgen receptor; experiment: Antagonist activity at androgen receptor expressed in mouse fibroblast L929 cells by HRE-tk luciferase assay
Rattus norvegicus [14] = experiment: Effect on uterine decidualization in po dosed ovariectomized Sprague-Dawley rat after 7 days; format: organism-based; conditions: 168 h
Procedure, shortened: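 Ovariectomized mature Sprague–Dawley rats (~60-day-old, 230 g), groups of 4–5, dosed once daily for 7 days by gavage. Half-log dose steps. One uterine horn decidually stimulated; the contralateral horn is the control. Horns weighed about 24 h after the last dose. D-horn/C-horn ratio log-transformed; Huber M-estimator; ANOVA and nonlinear dose–response fitting.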

[15] = Terminal half life in rat at 1 mg/kg, iv; format: ADME, organism-based; design: dose 1 mg/kg, route intravenous; conditions: in vivo; procedure, shortened: as §5
Glucocorticoid receptor [16] = molecular target: T4, Glucocorticoid receptor (Homo sapiens, UniProt P04150); experiment: Antagonist activity at glucocorticoid receptor expressed in L929 cells by HRE-tk luciferase assay
T4 sequence (P04150 whole entry): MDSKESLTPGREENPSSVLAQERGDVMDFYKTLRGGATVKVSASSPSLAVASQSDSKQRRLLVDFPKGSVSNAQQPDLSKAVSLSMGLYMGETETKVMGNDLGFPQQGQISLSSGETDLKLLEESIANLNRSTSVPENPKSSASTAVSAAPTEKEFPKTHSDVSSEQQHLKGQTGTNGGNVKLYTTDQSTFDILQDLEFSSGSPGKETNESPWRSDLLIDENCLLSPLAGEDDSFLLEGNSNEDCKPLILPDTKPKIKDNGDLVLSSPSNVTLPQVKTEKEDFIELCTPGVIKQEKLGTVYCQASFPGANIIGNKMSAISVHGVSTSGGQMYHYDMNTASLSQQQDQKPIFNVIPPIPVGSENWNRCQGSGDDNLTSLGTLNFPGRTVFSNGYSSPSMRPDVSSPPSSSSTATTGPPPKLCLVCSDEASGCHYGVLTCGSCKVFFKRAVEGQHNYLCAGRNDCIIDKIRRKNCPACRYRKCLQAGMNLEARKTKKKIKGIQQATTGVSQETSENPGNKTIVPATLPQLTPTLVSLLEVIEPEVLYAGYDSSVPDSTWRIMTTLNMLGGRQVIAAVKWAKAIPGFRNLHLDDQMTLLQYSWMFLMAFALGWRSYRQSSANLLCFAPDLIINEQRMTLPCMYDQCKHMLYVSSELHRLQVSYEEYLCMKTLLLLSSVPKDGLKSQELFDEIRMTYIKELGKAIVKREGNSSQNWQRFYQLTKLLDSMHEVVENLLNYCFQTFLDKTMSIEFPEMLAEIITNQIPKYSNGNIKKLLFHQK

[17] = Clearance in rat at 1 mg/kg, iv; format: ADME, organism-based; design: dose 1 mg/kg, route intravenous; conditions: in vivo; procedure, shortened: as §5
Glucocorticoid receptor [18] = molecular target: T4, Glucocorticoid receptor; experiment: Agonist activity at glucocorticoid receptor expressed in L929 cells by HRE-tk luciferase assay
Rattus norvegicus [19] = experiment: Effect on estrogen-induced synthesis of complement component C3 in sc dosed Sprague-Dawley rat uterus epithelial cells; format: functional, Epithelial cell; procedure, shortened: as §6

SMILES	Efficacy [4]	EC50 (Progesterone receptor [5])	Activity [2]	further results
CCC(CC)n1c(=S)[nH]c2ccc(-c3ccc(F)c(Cl)c3)cc21				IC50 (Progesterone receptor [1]): 0.0337 µM; inhibition [2]: 60%; Activity [3]: inactive
CCC(CC)n1c(=S)[nH]c2ccc(-c3cc(F)cc(C#N)c3)cc21	70%	0.27 µM		IC50 (Progesterone receptor [1]): 0.0036 µM; inhibition [2]: 50%
Cn1c(C#N)ccc1-c1ccc2[nH]c(=O)n(C3CCCC3)c2c1		> 3 µM		IC50 (Progesterone receptor [6]): 0.0262 µM
Cn1c(C#N)ccc1-c1ccc2[nH]c(=S)n(C3CCCC3)c2c1	75%	0.0001 µM	inactive	bioavailability [7]: 71%; EC50 (Androgen receptor [8]): > 10 µM; Vd [9]: 7.6 L/kg; ED50 (Rattus norvegicus [10]): 0.003 mg/kg; AUC(0-inf) [11]: 0.68 µg·h/mL; ED100 (Cynomolgus monkey): 0.03 mg/kg; AUC(0-inf) [12]: 0.48 µg·h/mL; IC50 (Androgen receptor [13]): 1 µM; ED50 (Rattus norvegicus [14]): 0.02 mg/kg; IC50 (Progesterone receptor [6]): 0.0004 µM; half-life [15]: 4.4 h; IC50 (Glucocorticoid receptor [16]): 0.099 µM; clearance [17]: 1.5 L/h/kg; EC50 (Glucocorticoid receptor [18]): > 10 µM
Cn1c(C#N)ccc1-c1ccc2[nH]c(=S)n(C3CCC3)c2c1	70%	0.0005 µM	inactive	
Fc1ccc(-c2ccc3[nH]c(=S)n(C4CCCC4)c3c2)cc1Cl	55%	0.0493 µM	inactive	
CC(=O)O[C@]1(C(C)=O)CC[C@H]2[C@@H]3C[C@H](C)C4=CC(=O)CC[C@]4(C)[C@H]3CC[C@@]21C [MEDROXYPROGESTERONE ACETATE]			inactive	ED5 (Rattus norvegicus [19]): 0.03 mg/kg
CCC(CC)n1c(=O)[nH]c2ccc(-c3ccc(C#N)n3C)cc21		> 3 µM		IC50 (Progesterone receptor [1]): 0.0117 µM
Cn1c(C#N)ccc1-c1ccc2c(c1)C(C)(C)OC(=S)N2 [TANAPROGET]				ED100 (Cynomolgus monkey): 0.01 mg/kg
CC(=O)[C@H]1CC[C@H]2[C@@H]3CCC4=CC(=O)CC[C@]4(C)[C@H]3CC[C@]12C [PROGESTERONE]			inactive	
Fc1ccc(-c2ccc3[nH]c(=S)n(C4CCCC4)c3c2)cc1F	75%	0.0625 µM	inactive	
N#Cc1cc(F)cc(-c2ccc3[nH]c(=S)n(C4CCC4)c3c2)c1	60%	0.0027 µM	inactive	
CCC(CC)n1c(=S)[nH]c2ccc(-c3ccc(C#N)n3C)cc21	70%	0.001 µM	inactive	
Cn1c(C#N)ccc1-c1ccc2[nH]c(=O)n(C3CCC3)c2c1		> 3 µM		
